Test results: BindingDB's records for doi:10.1016/j.bmcl.2004.04.085 (Merck Sharp & Dohme Research Laboratories, 2004)

What was measured:
[1] = target: T1, Gamma-aminobutyric acid receptor subunit alpha-3/beta-3/gamma-2 (Homo sapiens, UniProt P34903+P18507+P28472); assay: In vitro binding affinity against Gamma-aminobutyric acid A receptor, alpha 3 expressed in L(tk) cells by displacement of [3H]Ro-151788
T1 sequence (P34903 whole entry): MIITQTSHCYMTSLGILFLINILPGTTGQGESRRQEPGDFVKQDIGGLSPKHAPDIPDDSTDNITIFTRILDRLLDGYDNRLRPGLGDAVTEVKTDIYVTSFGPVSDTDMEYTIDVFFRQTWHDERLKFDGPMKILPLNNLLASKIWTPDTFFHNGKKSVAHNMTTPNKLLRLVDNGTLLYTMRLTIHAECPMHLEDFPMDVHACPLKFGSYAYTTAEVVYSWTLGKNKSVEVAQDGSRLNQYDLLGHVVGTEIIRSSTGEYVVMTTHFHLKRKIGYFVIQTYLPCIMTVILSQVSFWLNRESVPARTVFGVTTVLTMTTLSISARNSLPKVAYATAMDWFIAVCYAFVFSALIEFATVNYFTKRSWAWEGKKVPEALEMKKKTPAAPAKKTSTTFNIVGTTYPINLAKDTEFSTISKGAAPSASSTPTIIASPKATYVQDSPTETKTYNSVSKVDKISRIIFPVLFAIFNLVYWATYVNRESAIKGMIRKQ
T1 sequence (P18507 whole entry): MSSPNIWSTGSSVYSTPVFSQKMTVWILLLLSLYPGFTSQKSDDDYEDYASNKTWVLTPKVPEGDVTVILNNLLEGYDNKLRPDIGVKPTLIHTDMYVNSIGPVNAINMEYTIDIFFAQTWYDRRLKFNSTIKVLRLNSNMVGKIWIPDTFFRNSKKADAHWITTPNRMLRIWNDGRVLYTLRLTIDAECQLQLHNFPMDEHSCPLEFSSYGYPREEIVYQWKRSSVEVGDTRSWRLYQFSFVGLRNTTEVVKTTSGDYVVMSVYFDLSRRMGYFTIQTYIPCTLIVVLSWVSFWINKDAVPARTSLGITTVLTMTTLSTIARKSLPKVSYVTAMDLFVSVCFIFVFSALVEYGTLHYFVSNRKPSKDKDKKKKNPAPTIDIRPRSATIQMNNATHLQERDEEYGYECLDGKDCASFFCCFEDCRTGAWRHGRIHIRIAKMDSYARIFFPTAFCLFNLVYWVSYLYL
T1 sequence (P28472 whole entry): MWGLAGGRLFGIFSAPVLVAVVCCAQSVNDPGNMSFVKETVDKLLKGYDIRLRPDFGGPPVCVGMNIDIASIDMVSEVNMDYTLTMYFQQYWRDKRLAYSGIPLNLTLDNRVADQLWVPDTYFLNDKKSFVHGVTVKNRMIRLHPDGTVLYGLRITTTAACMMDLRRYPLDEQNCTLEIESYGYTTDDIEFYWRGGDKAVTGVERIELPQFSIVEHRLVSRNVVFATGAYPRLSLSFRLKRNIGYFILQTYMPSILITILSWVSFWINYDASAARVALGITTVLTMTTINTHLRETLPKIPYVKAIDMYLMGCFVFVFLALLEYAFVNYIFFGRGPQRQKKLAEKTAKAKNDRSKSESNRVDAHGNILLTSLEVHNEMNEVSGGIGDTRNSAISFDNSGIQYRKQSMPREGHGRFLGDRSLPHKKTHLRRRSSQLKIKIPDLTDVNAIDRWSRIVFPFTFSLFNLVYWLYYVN
Summary of the method: (§1)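 Binding to cloned human α1β3γ2, α2β3γ2 or α3β3γ2 receptors stably expressed in L(tk-) cells, measured as displacement of [3H]Ro15-1788; means ± SEM, n = 3-7.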

[2] = target: T2, Gamma-aminobutyric acid receptor subunit alpha-1/beta-3/gamma-2 (Homo sapiens, UniProt P14867+P18507+P28472); assay: In vitro binding affinity against gamma-aminobutyric acid A receptor, alpha 1 expressed in L(tk) cells by displacement of [3H]Ro-151788; summary of the method: as §1
T2 sequence (P14867 whole entry): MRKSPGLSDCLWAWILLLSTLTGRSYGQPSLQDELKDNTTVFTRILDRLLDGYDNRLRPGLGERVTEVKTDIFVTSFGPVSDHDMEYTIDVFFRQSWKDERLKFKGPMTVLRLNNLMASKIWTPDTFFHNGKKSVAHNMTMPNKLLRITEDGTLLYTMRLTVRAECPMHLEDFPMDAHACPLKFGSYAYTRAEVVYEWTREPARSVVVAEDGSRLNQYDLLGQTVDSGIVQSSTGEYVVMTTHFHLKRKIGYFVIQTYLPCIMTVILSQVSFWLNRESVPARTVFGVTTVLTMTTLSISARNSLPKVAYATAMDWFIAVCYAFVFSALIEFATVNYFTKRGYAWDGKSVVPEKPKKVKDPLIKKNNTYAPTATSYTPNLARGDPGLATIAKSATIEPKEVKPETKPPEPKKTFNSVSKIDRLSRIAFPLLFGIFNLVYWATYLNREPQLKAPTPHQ
T2 sequence (P18507 whole entry): T1 sequence (P18507 whole entry)
T2 sequence (P28472 whole entry): T1 sequence (P28472 whole entry)

[3] = target: T1, Gamma-aminobutyric acid receptor subunit alpha-3/beta-3/gamma-2; assay: In vitro displacement of [3H]Ro-151788 from human GABA-A receptor alpha-3-beta-3-gamma-2 subunits expressed in L(tk-) cells; summary of the method: as §1

Structure (SMILES)	Ki [1] [nM]	Ki [2] [nM]	Ki [3] [nM]
O=c1c2cnc3c(c2[nH]n1-c1ccc(OC(F)F)cc1)CCCC3 [2-(4-Difluoromethoxy-phenyl)-2,5,6,7,8,9-hexahydro-pyrazolo[4,3-c]quinolin-3-one]	2.3	1	
O=c1c2cnc3c(c2[nH]n1-c1ccc(OC(F)(F)F)cc1)CCCC3 [2-(4-Trifluoromethoxy-phenyl)-2,5,6,7,8,9-hexahydro-pyrazolo[4,3-c]quinolin-3-one]		7.3	
O=c1c2c([nH]n1-c1ccc(Cl)cc1)C1CCCC1N=C2 (stereo not drawn) [2-(4-Chloro-phenyl)-2,5a,6,7,8,8a-hexahydro-5H-cyclopenta[b]pyrazolo[3,4-d]pyridin-3-one]	1.1		
O=c1c2c([nH]n1-c1ccc(Cl)cc1)C1CCCCCC1N=C2 (stereo not drawn) [2-(4-Chloro-phenyl)-2,5a,6,7,8,9,10,10a-octahydro-5H-1,2,5-triaza-cyclohepta[e]inden-3-one]		1.1	
O=c1c2cnc3c(c2[nH]n1-c1ccc(OC2CC2)cc1)CCCC3 [2-(4-Cyclopropoxy-phenyl)-2,5,6,7,8,9-hexahydro-pyrazolo[4,3-c]quinolin-3-one]		1.1	2.2
O=c1c2c([nH]n1-c1ccc(Cl)cc1)C1CN(CC3CC3)CCC1N=C2 (stereo not drawn) [2-(4-Chloro-phenyl)-8-cyclopropylmethyl-2,5,5a,6,7,8,9,9a-octahydro-pyrazolo[4,3-c][1,6]naphthyridin-3-one]	7.5		
